Compound activity (PubChem BioAssay)
H69AR inhibit – growth inhibitors of human H69AR lung tumor cells. H69AR lung tumor viability, ATP luminescence, 72 h; active compounds read low. viability, % at 10 µM. 6% of 85,000 active;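 active = viability at or below 40%; inactive = viability above 40%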;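 also: multidrug resistant small cell line overexpressing MRP-1 efflux transporter; 100% = mean luminescence of untreated control wells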
HUVEC inhibit – inhibitors of human endothelial cell proliferation; 1.1% of 86,000 active; viability, % at 10 µM (by protocol); HUVEC proliferation, CellTiter-Glo luminescence, 72 h; active compounds read low;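 active = viability at or below 30%; inactive = viability above 30%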;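 also: 100% = median luminescence of DMSO-only cell control wells on each plate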
PTEN del growth – growth suppressors of cells with PTEN tumor suppressor deletion; HCT116 PTEN-null viability, CellTiter-Glo, 60 h; active compounds read low; viability, % at 10 µM; 1.2% of 140,000 active;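 active = viability at or below a set limit, 4 SD under the median of all tested compounds, cut at about 3.7% in these data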;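 also: PTEN knockout HCT116 line with beta catenin targeted HCT116 as companion control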
HCT116 bCat-KO – beta-catenin-lacking colon tumor cell growth suppression; HCT116 beta-catenin knockout viability, CellTiter-Glo, 60 h; active compounds read low; 1.5% of 140,000 active; AID 818; viability, % at 10 µM;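 active = viability at or under a set limit, the compound median less 4 SD, cut at about 6% in these data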;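 also: 0% = Hyamine 1622 control at 20 µM and 100% = untreated cell control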
Lung fibro prol – blocks proliferation of human lung fibroblasts; LL 47 human lung fibroblast viability, ATP luminescence; active compounds read low; viability, % at 10 µM; 1.1% of 85,000 active;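 active = viability at or below 50% in the single dose screen; inactive = viability above 50%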;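 also: compound exposure lasted 72 h before the ATP readout; 100% = median luminescence of untreated cell-only wells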
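Signal: luminescent ATP detection, CellTiter-Glo; assay system: LL 47 human lung fibroblasts; input: 1,150 cells/well; incubation: overnight cell rest, 72 h compound treatment at 37 °C; measure: % viability versus median cells-only luminescence; medium: IMEM growth medium with 15% fetal bovine serum; dosing: compound addition at 0.1% DMSO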
The depositor's hits bear a star; · = not tested or not shown. Many of the other results were omitted from the sample, so hits are more common in it than they were.

SMILES | H69AR inhibit | HUVEC inhibit | PTEN del growth | HCT116 bCat-KO | Lung fibro prol
O=c1cc(CN2CCN(c3ccc(F)cc3)CC2)c2cc3c(cc2o1)CCCC3 | 32* | 54 | 87 | 90 | 68
O=C(Cn1cncn1)c1ccc(F)cc1F | · | · | 102 | 105 | ·
O=S(=O)(c1ccc(Nc2ccc(-c3ccc4c(c3)OCCO4)nn2)cc1)N1CCCC1 | 21* | 16* | 43 | 42 | 65
c1ccc(CSc2nnc(-c3cccnc3)o2)cc1 | 34* | 87 | 101 | 96 | 100
O=C(CSc1nnc(-c2cccnc2)n1-c1ccccc1)Nc1ccccn1 | 94 | 90 | 84 | 94 | 106
O=C(c1ccc(COc2c(F)c(F)c(F)c(F)c2F)o1)N1CCN(Cc2ccc3c(c2)OCO3)CC1 | 28* | 94 | 76 | 85 | 93
O=C(CSc1nnc(-c2cccs2)n1Cc1ccccc1)NCc1ccc2c(c1)OCO2 | 75 | 85 | 69 | 78 | 89
COc1ccccc1CNC(=O)C1CCN(Cc2nc(-c3cccc(Cl)c3)oc2C)CC1 | 40* | 56 | 24 | 22 | 89
O=c1c2ccccc2nc2c3ccccc3c(N3CCOCC3)nn12 | 77 | 96 | · | · | 95
CCOc1ccc(CNC(=O)c2ccc(Sc3ccc(C)cc3)c(NC(C)=O)c2)cc1 | · | · | 89 | 76 | ·
Cc1nc(NCCc2ccc(S(N)(=O)=O)cc2)c2c3c(sc2n1)CCC3 | · | · | 86 | 84 | ·
CCOc1ccc(Br)cc1C1NC(=O)c2c(sc3c2CCN(C)C3)N1 (stereo unspecified) | 39* | 78 | · | · | 88
O=C(c1cn(-c2ccccc2)nc1-c1ccc(Br)cc1)N1CCOCC1 | · | · | 94 | 98 | ·
CCN(CC)C(=O)/C(=C\c1ccc(Br)cc1)NC(=O)c1ccccc1OC | · | · | 72 | 84 | ·
CCN(CC)c1ccc(/C=C2\CCC(/C=N/NC(=O)c3ccc(=O)n(C)c3)=C2N2CCOCC2)cc1 | · | · | 77 | 81 | ·
CC(=O)NC(c1ccco1)c1ccc2cccnc2c1O (stereo unspecified) | 43 | 4.6* | 6 | 5.1* | 2.2*
O=c1c2ccccc2nc(SCc2nc3ccccc3s2)n1CCCO | · | · | 75 | 79 | ·
COc1cc(Cl)nn(-c2ccccc2)c1=O | · | · | 94 | 92 | ·
COc1ccc(-c2nnc3n2N=C(c2ccccc2)CS3)cc1OC | 54 | 32 | · | · | 15*
CN(C)CCCN1c2ccccc2Sc2ccccc21 | 57 | 90 | 54 | 64 | 90
CCOC(=O)c1cc(CC)sc1NC(=O)c1ccc([N+](=O)[O-])c(N2CCOCC2)c1 | · | · | 22 | 34 | ·
CCOC(=O)c1c(C)nc(SCC(N)=O)c(C#N)c1-c1ccccc1 | · | · | 95 | 83 | ·
CC(C)C(NC(=O)OCc1ccccc1)C(=O)NCc1ccc(C(=O)O)cc1 (stereo unspecified) | · | · | 99 | 94 | ·
Cc1cc2c(N3CCCCC3C)ncnc2s1 (stereo unspecified) | 37* | 102 | 82 | 77 | 94
c1ccc2nc3c(nc2c1)c1ccccc1n3CCN1CCOCC1 | 83 | 92 | 49 | 47 | 84
SMILES | H69AR inhibit | HUVEC inhibit | PTEN del growth | HCT116 bCat-KO | Lung fibro prol
COc1ccc(Cl)cc1Nc1nc(-c2sc(NC(=O)c3ccccc3)nc2C)cs1 | · | · | 1.1* | 1.2* | ·
COc1cc(/C=N\n2cnnc2)ccc1OCC(=O)Nc1ccc(C)cc1 | 84 | 90 | 76 | 89 | 94
O=C(NCc1ccco1)c1cccn2c(=O)c3cc4ccccc4cc3nc12 | 21* | 53 | 1.7* | 2.6* | 87
c1ccc2c(N3CCCCC3)nc(N3CCCCC3)nc2c1 | 54 | 77 | 51 | 58 | 95
CCCc1c(C)c(C#N)c2nc3ccccc3n2c1NCCCN1CCOCC1 | · | · | 83 | 76 | ·
Cc1cccc(OCC(O)Cn2c(=N)n(CCN3CCCCC3)c3ccccc32)c1 (stereo unspecified) | 5.5* | 51 | 1.5* | 1.9* | 69
COC(=O)C1=C(C)OC(N)=C(C#N)C1c1c(C)nn(-c2ccccc2)c1Cl (stereo unspecified) | 39* | 66 | 95 | 101 | 87
CCOC(=O)N1CCN(C(=O)c2ccc3c(c2)sc2nc(-c4ccc(OC)cc4)cn23)CC1 | · | · | 85 | 95 | ·
O=C1NCCCc2c1oc1ccc(O)cc21 | 65 | 102 | 72 | 70 | 105
